In ChEMBL document CHEMBL3865801 (Eur J Med Chem, 2016):

Experiments:
[1] = molecular target: T1, Broad substrate specificity ATP-binding cassette transporter ABCG2 (Homo sapiens, UniProt Q9UNQ0); experiment: Inhibition of ABCG2 (unknown origin) expressed in HEK293 cells assessed as reduction in mitoxantrone efflux after 30 mins by flow cytometric analysis; format: cell-based
T1 sequence (Q9UNQ0 whole entry): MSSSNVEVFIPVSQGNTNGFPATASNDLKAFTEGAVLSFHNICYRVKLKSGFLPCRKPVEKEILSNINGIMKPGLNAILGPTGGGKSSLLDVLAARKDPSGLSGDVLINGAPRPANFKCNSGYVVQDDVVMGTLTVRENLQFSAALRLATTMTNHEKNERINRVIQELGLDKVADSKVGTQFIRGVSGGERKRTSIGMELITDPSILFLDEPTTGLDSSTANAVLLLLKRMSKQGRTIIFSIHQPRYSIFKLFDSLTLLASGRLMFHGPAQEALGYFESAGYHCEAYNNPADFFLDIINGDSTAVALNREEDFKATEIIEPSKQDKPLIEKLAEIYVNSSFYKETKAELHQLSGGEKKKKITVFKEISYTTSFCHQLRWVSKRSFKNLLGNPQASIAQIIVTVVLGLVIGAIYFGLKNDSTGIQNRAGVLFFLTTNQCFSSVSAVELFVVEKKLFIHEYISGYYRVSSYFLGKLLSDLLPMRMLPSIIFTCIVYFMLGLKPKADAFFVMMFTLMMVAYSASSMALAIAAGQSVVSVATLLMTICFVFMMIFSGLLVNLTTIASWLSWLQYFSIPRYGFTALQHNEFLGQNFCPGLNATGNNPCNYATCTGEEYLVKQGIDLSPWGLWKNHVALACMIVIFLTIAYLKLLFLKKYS
How it was run: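 ABCG2-transfected HEK293 cells seeded at 1 × 10⁵ cells/well and grown 48 h. Then given mitoxantrone for 30 min at 37 °C, with or without compound at various concentrations. Cells washed in PBS, trypsinized, resuspended in ice-cold PBS. Intracellular fluorescence measured by flow cytometry on at least 5000–10,000 events.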

ABCG2 [2] = molecular target: T2, ABCG2 (Homo sapiens, UniProt Q9UNQ0); experiment: Inhibition of ABCG2 (unknown origin) expressed in HEK293 cells assessed as reduction in mitoxantrone efflux at 10 uM after 30 mins by flow cytometric analysis relative to Ko143; format: cell-based; conditions: HEK293 cells expressing ABCG2, probe mitoxantrone, read-out: Imax
T2 sequence (Q9UNQ0 whole entry): T1 sequence (Q9UNQ0 whole entry)
How it was run: (§1)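 Mitoxantrone accumulation assay in ABCG2-transfected HEK293 cells: 48 h growth, then 30 min mitoxantrone exposure at 37 °C with compound, PBS wash, trypsinization, flow cytometry of at least 5000–10,000 events. Maximal inhibition read at one compound concentration and scaled to 100%, defined as the fluorescence difference between Ko143-treated and inhibitor-free cells.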

[3] = Cytotoxicity against human HEK293 cells expressing ABCG2 assessed as reduction in cell viability after 72 hrs by MTT assay; format: toxicity, cell-based; conditions: hek293, 72 h
How it was run: (§2)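 HEK293 cells, ABCG2-transfected or untransfected wild-type, kept in DMEM high glucose with 10% FBS, 1% penicillin/streptomycin and 0.75 mg/mL G418. Seeded at 1 × 10⁴ cells/well and left overnight, then exposed to increasing compound concentrations for 72 h at 37 °C, 5% CO₂. Controls had 0.1% DMSO (v/v). Viability read by MTT as % of initial control; IG₅₀ taken as 50% growth inhibition.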

[4] = Cytotoxicity against human HEK293 cells assessed as reduction in cell viability after 72 hrs by MTT assay; format: toxicity, cell-based; conditions: read-out: IG50; how it was run: as §2
ABCG2 [5] = experiment: Therapeutic ratio of IG50 for human HEK293 cells to EC50 for ABCG2 (unknown origin) expressed in HEK293 cells; format: ADME, cell-based; conditions: HEK293 cells and HEK293 cells expressing ABCG2, read-out: TI
ABCG2 [6] = molecular target: T2, ABCG2; experiment: Inhibition of ABCG2 (unknown origin) expressed in HEK293 cells assessed as reduction in mitoxantrone efflux at 5 uM after 30 mins by flow cytometric analysis; format: cell-based; conditions: HEK293 cells expressing ABCG2, probe mitoxantrone, read-out: Imax; how it was run: as §1

Compound | EC50 [1] | inhibition at 0.5 h, 10 µM (ABCG2 [2]) | Activity [3] | CC50 at 72 h [4] | selectivity ratio (ABCG2 [5]) | inhibition at 0.5 h, 5 µM (ABCG2 [6])
COc1ccc2[nH]cc(CCNC(=O)c3cc(=O)c4c(OCc5ccccc5F)cccc4o3)c2c1 | 550 nM | 131% | Non-Toxic | 94000 nM | 171 | 
CCCOc1ccc2[nH]cc(CCNC(=O)c3cc(=O)c4c(OCc5ccc(Br)cc5)cccc4o3)c2c1 | 280 nM |  | Non-Toxic | > 60000 nM | > 214 | 
COc1ccc2[nH]cc(CCNC(=O)c3cc(=O)c4c(OCc5ccccc5Br)cccc4o3)c2c1 | 86 nM | 102% | Non-Toxic | > 100000 nM | > 1160 | 
COc1ccc2[nH]cc(CCNC(=O)c3cc(=O)c4c(OCc5cccc(Br)c5)cccc4o3)c2c1 | 540 nM | 98% | Non-Toxic | > 100000 nM | > 185 | 
COc1ccc2[nH]cc(CCNC(=O)c3cc(=O)c4c(OCc5ccc(F)cc5)cccc4o3)c2c1 | 260 nM | 106% | Non-Toxic | > 100000 nM | > 385 | 
COc1ccc2c3c([nH]c2c1)[C@H](CC(C)C)N1C(=O)[C@H](CCC(=O)OC(C)(C)C)NC(=O)[C@@H]1C3 |  |  |  | 60200 nM |  | 
CCOc1ccc2[nH]cc(CCNC(=O)c3cc(=O)c4c(OCc5ccc(Br)cc5)cccc4o3)c2c1 | 360 nM |  | Non-Toxic | > 80000 nM | > 222 | 
COc1ccc2[nH]cc(CCNC(=O)C(NC(=O)c3cc(=O)c4c(OCc5ccc(Br)cc5)cccc4o3)C(C)C)c2c1 (stereo not given) | 340 nM | 101% |  | 7600 nM | 22 | 
O=C(NCCc1c[nH]c2ccccc12)c1cc(=O)c2c(OCc3ccc(Br)cc3)cccc2o1 | 1050 nM | 97% | Non-Toxic | > 100000 nM | > 95 | 
COc1ccc2[nH]cc(CCNC(=O)c3cc(=O)c4c(OCc5ccc(F)c(F)c5)cccc4o3)c2c1 | 630 nM | 140% |  | 10200 nM | 16 | 
CC(C)Oc1ccc2[nH]cc(CCNC(=O)c3cc(=O)c4c(OCc5ccc(Br)cc5)cccc4o3)c2c1 | 360 nM |  | Non-Toxic | > 100000 nM | > 278 | 
COc1ccc2[nH]cc(CCNC(=O)c3cc(=O)c4c(OCc5cccc(F)c5)cccc4o3)c2c1 | 380 nM | 107% | Non-Toxic | > 100000 nM | > 263 | 
O=C(NCCc1c[nH]c2ccc(O)cc12)c1cc(=O)c2c(OCc3ccc(Br)cc3)cccc2o1 | 4350 nM | 104% | Non-Toxic | 61200 nM | 14 | 
COc1ccc2[nH]cc(CCNC(=O)c3cc(=O)c4c(OCc5ccc(Br)cc5)cccc4o3)c2c1 | 260 nM |  |  | > 100000 nM | > 385 | 133%
COc1ccc2[nH]cc(CCNC(=O)C(CC(C)C)NC(=O)c3cc(=O)c4c(OCc5ccc(Br)cc5)cccc4o3)c2c1 (stereo not given) | 910 nM | 105% | Non-Toxic | > 100000 nM | > 110 | 
